# Bioassay records from PubChem BioAssay.
# APOBEC3G inh = blocks human APOBEC3G single-stranded DNA deamination; recombinant A3G, ssDNA deamination FAM/TAMRA fluorescence; Q9HC16; AID 493012; inhibition, % at 20 µM; 330,000 tested, 0.28% active;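 active = inhibition of at least 40% at 20 µM, with no more than 30% in the related APOBEC3A deaminase screen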;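 note: plate controls were DMSO wells with A3G for no effect and wells lacking A3G enzyme for full effect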
# APOBEC3A inh = inhibitors of human APOBEC3A DNA deaminase; 330,000 tested, 0.41% active; inhibition, % at 20 µM; recombinant A3A, FAM/TAMRA ssDNA deamination fluorescence; P31941;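 active = at least 40% inhibition at 20 µM here, with at most 30% in a related deaminase screen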;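 note: plate controls were A3A with DMSO for no effect and wells lacking A3A enzyme for full effect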
# Target sequence (P31941 whole entry, looked up): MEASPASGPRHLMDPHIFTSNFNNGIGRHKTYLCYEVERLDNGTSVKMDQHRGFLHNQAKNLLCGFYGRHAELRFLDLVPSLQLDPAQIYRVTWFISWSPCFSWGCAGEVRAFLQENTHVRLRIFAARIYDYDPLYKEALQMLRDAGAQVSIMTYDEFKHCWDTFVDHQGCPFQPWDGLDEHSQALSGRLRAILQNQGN
# SUMO HTRF inh = blocks human SUMOylation mediated by UBC9 | P63279 | HTRF SUMOylation assay, SAE1/SAE2 + UBC9, in vitro | inhibition, % at 35 µM | 290,000 tested, 0.36% active; in the data active = inhibition above about 50%, passing the limit was not always enough
# PfG6PD inh = PfG6PD (Plasmodium falciparum) enzyme inhibition; inhibition, % at 20 µM; PfGluPho enzyme, NADPH resazurin-diaphorase fluorescence; 350,000 tested, 0.78% active;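 active = inhibition reaching at least a set limit at 20 µM in the primary screen, cut at about 59% in these data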;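 note: 0% = DMSO wells with substrate and 100% = DMSO wells lacking glucose-6-phosphate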
# HKDC1 inhibitor = blocks human hexokinase HKDC1 activity. recombinant HKDC1, G6PDH/diaphorase resazurin coupled fluorescence. AID 493160. 340,000 tested, 0.16% active. inhibition, % at 20 µM;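 active = inhibition above about 35% when tested at 20 µM, limit read from the data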;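 note: plate controls were DMSO wells with enzyme for no effect and DMSO wells lacking enzyme for full effect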
#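 Test system: recombinant HKDC1 (HK5) hexokinase enzyme, produced in-house / Doses: 20 µM test compound, 1% DMSO / Timing: 90 min, room temperature / Detection: G6PDH/diaphorase-coupled fluorescence, 1 mM NADP, 100 µM resazurin, 525/613 nm / Control set: DMSO wells with and without enzyme mix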
# PfM18AAP inh-1 = blocks P. falciparum M18 aspartyl aminopeptidase; 290,000 tested, 1.2% active; recombinant PfM18AAP, H-Glu-NHMec fluorogenic cleavage; inhibition, % at 7.35 µM;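 active = inhibition above the campaign mean inhibition over all tested compounds plus 3 SD, cut at about 28% in these data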;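 note: 0% = plate median of test compound wells and 100% = 2 mM ZnCl2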
# PfM18AAP inh-2 = confirmation of Plasmodium falciparum M18 aspartyl aminopeptidase inhibitors. inhibition, % at 7.35 µM. 2,400 tested, 28% active. recombinant PfM18AAP, H-Glu-NHMec fluorogenic cleavage. shares compounds with PfM18AAP inh-1;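 active = mean inhibition over replicate wells above the hit cutoff set for the earlier primary screen, cut at about 29% in these data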;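 note: 0% = median of test compound wells and 100% = 2 mM ZnCl2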
# CTSL1 counter = counter-screen for PFM18AAP inhibitors: confirmation of human cathepsin L inhibitors; shares compounds with PfM18AAP inh-1; purified cathepsin L1, Z-Leu-Arg-MCA fluorescence; inhibition, % at 5.96 µM; 2,400 tested, under 10 active;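 active = average inhibition across replicates above the hit cutoff set in the earlier primary screen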;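 note: 0% = median of test compound wells and 100% = Z-Phe-Ala-diazomethylketone 1 µM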
# Target sequence (P07711 whole entry, looked up): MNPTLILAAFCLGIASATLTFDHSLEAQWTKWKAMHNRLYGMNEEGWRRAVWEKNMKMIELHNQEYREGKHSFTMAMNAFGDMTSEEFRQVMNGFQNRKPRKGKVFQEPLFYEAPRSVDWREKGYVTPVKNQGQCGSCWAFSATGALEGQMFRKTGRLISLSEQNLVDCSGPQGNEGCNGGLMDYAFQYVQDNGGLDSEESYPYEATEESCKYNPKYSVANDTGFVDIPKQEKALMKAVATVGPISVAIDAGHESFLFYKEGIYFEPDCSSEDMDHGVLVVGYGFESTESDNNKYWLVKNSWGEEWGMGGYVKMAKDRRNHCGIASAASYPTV
# * hit, by the source's call; / = no result shown. Compounds with a hit are over-represented: about 2.4% of the library has one in this group of screens.
SMILES,APOBEC3G inh,APOBEC3A inh,SUMO HTRF inh,PfG6PD inh,HKDC1 inhibitor,PfM18AAP inh-1,PfM18AAP inh-2,CTSL1 counter
Cc1nc2ccccn2c1C(=O)NNC(=O)Nc1ccccc1,-3,-1,11,-2,-6,66*,67*,0
COc1cc(/C=N/NC(=O)c2c(-c3ccccc3)noc2C)cc(OC)c1OC,0,1,-4,-1,-3,4,/,/
CC(C)c1nnc(NC(=O)CCS(=O)(=O)c2ccccc2)s1,-7,-3,16,-4,6,2,/,/
COC(=O)C1=C(C)OC(N)=C(C#N)C1c1cccnc1 (stereo not given),-12,-4,4,-6,3,-7,/,/
CCn1c(=O)n(CC)c2cc(N3CCCC3)c(NC(=O)c3c(F)cccc3F)cc21,-5,-6,-13,39,1,35*,-20,2
CCOC(=O)c1sc2nc3c(SCC(=O)O)cc(C(=O)c4cc(F)ccc4O)cn3c(=O)c2c1C,/,/,9,-19,1,-3,/,/
CCN(CCCNC(=O)C1CCC(=O)N1Cc1ccc(C)cc1)c1cccc(C)c1 (stereo not given),-4,-4,-2,6,-2,54*,-17,4
O=C(NNc1cc(Cl)cc(Cl)c1)c1cccs1,-5,-1,10,16,4,37*,33*,2
Cc1cc(Cl)ccc1N=C1N=C(N)c2ccccc21,-3,-1,-4,8,0,-9,/,/
O=C(COC(=O)c1ccc(-c2ccc([N+](=O)[O-])cc2)o1)NC(=O)NC1CCCCC1,1,1,-10,-1,-6,1,/,/
Cc1nn(-c2ccccc2)c2nc(N)c(C#N)c(-c3ccc(O)c(O)c3)c12,-7,-2,-20,-14,1,70*,48*,0
CN(C)S(=O)(=O)c1cc(NC(=O)CN2CCN(c3ccccc3)CC2)ccc1Cl,-2,1,14,-11,2,8,/,/
CC(=O)N1CC2(CC(c3ccccc3C(F)(F)F)=NO2)CN1c1ccc(Cl)cc1 (stereo not given),/,/,/,0,/,/,/,/
O=C(Nn1cnnc1)c1ccc(OC(F)(F)C(F)C(F)(F)F)cc1 (stereo not given),-4,0,-1,-10,13,38*,5,-6
O=[N+]([O-])c1ccccc1-c1ccc(/C=N/n2cnnc2)o1,0,3,9,10,-2,27,/,/
O=C(Nn1cnnc1)c1cc(-c2cccc(Br)c2)nc2ccccc12,-5,4,28,12,-1,61*,57*,2
CN(CC(=O)NCc1ccccc1)Cc1ccc(Cl)cc1,-7,-4,2,-4,-4,-6,/,/
CCCCC1=CC2=CC(=O)C(C)(OC(=O)CC)C(=O)C2=CN1CCc1ccccn1 (stereo not given),-8,-4,15,24,11,/,/,/
Cc1nc(C(=O)Nc2ccccc2)sc1C1(C)CC(c2cccc([N+](=O)[O-])c2)=NO1 (stereo not given),10,1,-8,9,-6,/,/,/
Cc1ccc(C(=O)Nn2cnnc2)cc1S(=O)(=O)N1CCOCC1,-7,0,-33,0,-4,51*,44*,-4
Cc1[nH]nc2c1C(c1cc(Br)cs1)C(C#N)=C(N)O2 (stereo not given),-8,7,-2,-11,7,72*,62*,0
O=[N+]([O-])c1cc([N+](=O)[O-])c2cccnc2c1Oc1ccccc1O,/,/,4,-4,1,84*,60*,4
Cc1ccc(S(=O)(=O)N2CCC(C(=O)Nc3nnc(-c4ccco4)s3)CC2)cc1,5,1,-18,-1,15,1,/,/
Cc1ccc(C(=O)Nn2c(O)c(C=C3N=c4ccccc4=N3)sc2=S)cc1,-11,0,3,8,-8,55*,-31,1
CCn1c(/C=N/n2cnnc2)nc2ccccc21,0,5,39,6,-7,48*,-42,-5
SMILES,APOBEC3G inh,APOBEC3A inh,SUMO HTRF inh,PfG6PD inh,HKDC1 inhibitor,PfM18AAP inh-1,PfM18AAP inh-2,CTSL1 counter
COc1cc(/C=C/c2cc(C(=O)O)c3ccccc3n2)cc(OC)c1O,2,4,10,27,3,51*,18,2
Cc1ccc(NC(=S)C2=C(O)c3sccc3N(C)S2(=O)=O)cc1,-4,-3,11,-24,0,49*,-32,5
S=C(Nc1ccccn1)NC1CCCCC1,6,1,29,21,1,19,/,/
COc1ccc(C(=O)/C=C2/Sc3cc4c(cc3N2C)OCO4)cc1,-6,-4,4,31,3,40*,-45,2
COc1cc(/C=C(\C#N)C(=O)NCC2CCCO2)ccc1OCC(=O)O (stereo not given),-9,-4,16,6,9,3,/,/
COC(=O)c1cc(C(=O)Nn2cnnc2)cc([N+](=O)[O-])c1,11,-1,7,-4,-5,63*,73*,1
Oc1ccc(/C=N/n2c(COc3ccccc3)n[nH]c2=S)c(O)c1,27,1,5,41,14,33*,12,3
Cn1c(-c2ccc(Cl)nc2)nc2ccccc21,-7,0,22,10,3,34*,-51,-3
Oc1ccc2c(c1)c1ccccc1c1ncccc21,/,/,/,38,2,/,/,/
N#CCC(=O)NNC(=S)Nc1ccccc1C(F)(F)F,1,5,-8,-9,0,46*,-37,1
CC(=O)NC(=S)Nc1ccc(NC(=S)NC(=O)/C=C/c2ccco2)cc1,-8,-6,66,3,-1,-6,/,/
Nc1nc2sc3c(c2cc1C(=O)NCC(=O)O)CCCC3,-4,-5,14,2,-1,21,/,/
O=C(NNC(=O)c1cccs1)Nc1cccc(Cl)c1,-1,-1,-24,-2,-2,60*,20,3
CC(C)NC(=O)c1c(O)c2cccc3c2n(c1=O)CCC3,0,6,-1,-9,-10,-3,/,/
O=C(Cn1cccc1C(=O)c1ccccc1)NCc1ccccc1Cl,-5,-7,/,6,2,3,/,/
COc1cccc2cc(C(=O)Nc3ccccc3C)/c(=N/O)oc12,-2,2,2,-5,-3,49*,-21,1
Cc1c(NC(=O)C2CC(c3ccc(F)cc3)=NO2)c(=O)n(-c2ccccc2)n1C (stereo not given),-5,0,12,5,-7,-7,/,/
CCCCC(=O)NNC(=S)NC(=O)c1ccc(C)cc1,3,-4,-24,17,-10,46*,-28,1
Nc1ccc2c(c1)C(=O)c1ccccc1-2,-6,1,/,5,-2,/,/,/
